Most compounds without a hit are left out; they make up all but 2.9% or so of the library.
Wee1 stabilizer = human Wee1 degradation inhibition, primary screen; AID 1321; HeLa Luc-Wee1K328M stability, luciferase luminescence; 100% = proteasome inhibitor MG132 effect; 220,000 compounds, 1.2% hits; P30291; reporter increase, % at 5 µM;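 active means activation above the mean of all tested compounds plus 3 SD, set per screening run, cut at about 8.8% in these data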;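 further: cells exposed to compound for 20 h before luminescence read; 0% = DMSO alone and 100% = MG132 at 30 µM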
RanGTP-Impb inh = disruptors of Ran-importin-beta complex formation – biochemical, FRET, CFP-Ran, YFP-importin-beta, homogeneous, primary screen; cell-free CFP-Ran/YFP-importin-beta FRET ratio; inhibition, % (test concentration not listed); 300,000 compounds, 1.1% hits;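 active means more than half of the replicate wells show a fall in the fluorescence ratio signal beyond about 16%, limit read from the data, passing the limit was not always enough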;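 further: 0% = DMSO wells and 100% = Ran loaded with GDP instead of GTP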
Runt-SMMHC FRET = Runt domain-CBFb-SMMHC interaction inhibition; Q01196+Q13951; Cerulean-Runt/Venus-CBFb-SMMHC FRET ratio 530/480, 1 h; inhibition, % at 20 µM; 220,000 compounds, 0.74% hits; AID 1434;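 active means mean inhibition across duplicate retests at 20 µM reaching about 50%, limit read from the data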;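 further: 0% = DMSO wells and 100% = wells with excess untagged CBFb-SMMHC; inhibitors lower the FRET ratio by blocking Runt binding to CBFb-SMMHC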
Target sequence (Q01196 whole entry, looked up, the tested form may be a part): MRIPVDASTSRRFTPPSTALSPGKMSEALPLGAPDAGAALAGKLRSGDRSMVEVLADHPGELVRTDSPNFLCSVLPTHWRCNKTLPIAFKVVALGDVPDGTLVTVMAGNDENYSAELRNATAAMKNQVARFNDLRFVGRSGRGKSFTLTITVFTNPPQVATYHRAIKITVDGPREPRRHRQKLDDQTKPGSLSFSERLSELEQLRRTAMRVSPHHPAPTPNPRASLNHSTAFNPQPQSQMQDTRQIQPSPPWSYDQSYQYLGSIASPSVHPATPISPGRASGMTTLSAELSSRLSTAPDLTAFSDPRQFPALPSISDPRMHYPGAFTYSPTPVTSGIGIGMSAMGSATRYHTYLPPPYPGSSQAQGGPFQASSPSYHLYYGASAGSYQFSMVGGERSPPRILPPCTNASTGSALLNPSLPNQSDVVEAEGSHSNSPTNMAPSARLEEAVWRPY
Target sequence (Q13951 whole entry, looked up, the tested form may be a part): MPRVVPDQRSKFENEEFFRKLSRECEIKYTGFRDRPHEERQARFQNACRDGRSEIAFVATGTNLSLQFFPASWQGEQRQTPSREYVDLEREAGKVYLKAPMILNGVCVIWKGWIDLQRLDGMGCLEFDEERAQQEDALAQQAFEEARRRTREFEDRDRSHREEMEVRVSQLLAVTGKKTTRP
Runt-CBFb FRET = inhibitors of human RUNX1 Runt domain binding to CBFb; AID 1496; Cerulean-Runt/Venus-CBFb FRET ratio 530/480, 1 h; inhibition, % at 20 µM; 220,000 compounds, 0.46% hits; Q01196+Q13951;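 active means inhibition over about 50% at 20 µM in the single-dose screen, limit read from the data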;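 further: 0% = DMSO wells and 100% = excess unlabeled CBFb competitor control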
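Measured by: fluorescence energy transfer, 422 nm excitation, 530/480 nm emission; Assay system: Cerulean-Runt domain; Medium: Tris pH 7.5 buffer with BSA; Measure: loss of energy transfer signal; Controls: 5 µM unlabeled CBFb as full-inhibition high control; Incubation: protein complex preformed 1 h, compound exposure 1 h, room temperature, dark.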
AI-2 QS mod = modulators of Vibrio harveyi AI-2 quorum sensing system; Vibrio harveyi JMH597 AI-2 luminescence/OD600 ratio, 9 h; hits give low values; strain lacks LuxN and CqsS sensors; 0 = neutral-control median; activity change, % at 7.5 µM; 300,000 compounds, 0.4% hits; AID 2094; in the data active means activity change below about -75%, passing the limit was not always enough;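 further: luminescence divided by OD600 gain over 9 h not by final OD600 alone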
proKLK7 act = proKLK7 (human) activation, primary screen; purified proKLK7, EDANS-DABCYL substrate fluorescence; 100% is mature enzyme control, 0% vehicle; activation, % at 7 µM; 370,000 compounds, 0.9% hits; AID 652039;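 active means activation above the mean of all tested compounds plus 3 SD, computed per campaign excluding outliers beyond control limits, cut at about 13% in these data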
Starred values were filed as active, the others as inactive; ? = inconclusive; · = not tested or not shown.

SMILES	Wee1 stabilizer	RanGTP-Impb inh	Runt-SMMHC FRET	Runt-CBFb FRET	AI-2 QS mod	proKLK7 act
O=C(CNc1ccc(Cl)cc1)c1ccc(Br)cc1	-1	-1	-3	0	18	0
Nc1c(C(=O)NCCN2CCOCC2)c2nc3ccccc3nc2n1-c1ccc2c(c1)OCO2	2	12	0	7	9	0
Clc1ccc(CN=C2Nc3ccccc3CS2)cc1	8.8*	3	-8	·	-42	1
CCCC(=O)c1c(NCCO)cc(C)oc1=O	8.9*	-1	-6	·	17	1
CCOc1ccccc1C(=O)NC(C)c1ccc(-n2ccnc2)cc1 (configuration not stated)	·	?	·	·	7	1
O=C(NCc1ccccc1)C12CN(Cc3ccccc3)CC1C(c1cccc([N+](=O)[O-])c1)=NO2 (configuration not stated)	-1	-1	1	0	4	0
C/C=C/c1ccc(OCCCCOc2c(OC)cccc2OC)c(OC)c1	15*	-1	-8	-6	32	0
CNc1nc(-c2cccs2)cc(C(F)(F)F)c1C#N	8	109*	88*	11	2	8
CCCN(CCC)CCCNC(=S)Nc1ccc2nc(N3CCCC3)cc(C)c2c1	0	6	-2	0	34	12
O=C(CN1CCOCC1)N1CCN(C(=O)CN2CCOCC2)CC1	0	·	·	·	·	·
C=CCn1c(COc2cc(C)ccc2C(C)C)nnc1SCC(=O)c1c(N)n(C)c(=O)n(C)c1=O	1	3	-8	-10	39	0
COc1ccc(CC(=O)Nc2nncs2)cc1OC	0	3	83	89*	5	1
CCOc1ccc(CNC(c2ccccc2)c2ccccc2)cc1	·	33*	·	·	58	0
Cn1cc(C=CC(=O)O)c2nccnc21	·	·	·	·	·	0
Cc1ccccc1CN(c1ccc(C(=O)NCc2ccccn2)cc1)S(C)(=O)=O	2	3	3	0	17	0
CC(C)(C)c1csc(NC(=O)c2cccnc2)n1	·	36*	·	·	18	0
COc1ccc(/C=C/C(=O)c2ccc(NC(=O)c3cccs3)cc2)cc1OC	9.2*	7	-11	-5	-6	-187
C/C(CC(=O)Nc1ccc2c(c1)OCO2)=N\NC(=O)c1ccc(N)cc1	9.6*	3	0	1	0	0
CCOc1ccc(N(CC(=O)Nc2c(C)n(C)n(-c3ccccc3)c2=O)S(=O)(=O)c2ccccc2)cc1	11*	3	0	-1	6	0
Cc1ccc(C2c3sc(=O)[nH]c3SC3C4CC(C5C(=O)N(C(C)C(=O)O)C(=O)C45)C23)cc1 (configuration not stated)	2	58*	4	27	13	2
O=C(O)/C=C/c1ccc2noc(-c3ccccc3)c2c1	26*	0	22	19	6	0
Cc1ccc(NC(=O)COc2ncnc3sccc23)cc1S(=O)(=O)N(C)C	-2	6	-3	1	-78*	0
O=c1c(Oc2ccccc2Br)c(C(F)(F)F)oc2c(CN3CCCC3)c(O)ccc12	-2	51*	-23	-8	19	5
CC1CCN(CCNC(=O)c2ccc(NC(=O)C3CCCO3)cc2)CC1 (configuration not stated)	9.3*	1	1	1	10	0
COc1ccc(CCNC(=O)c2cc3c(=O)n4ccccc4nc3n(CCN3CCOCC3)c2=N)cc1	·	25*	·	·	4	-2
C[C@H](O)[C@@H]1C(=O)N2CCc3c([nH]c4cccc(-c5ccccc5)c34)[C@@H]2C[C@@H]1N(C)C(=O)c1ccco1	·	·	·	·	·	-41
O=C(C1CCN(C2CCN(Cc3ccsc3)CC2)CC1)N1CCOCC1	·	0	·	·	13	0
CS(=O)(=O)Nc1nc2n(n1)C(c1ccccc1)C=C(c1ccc(Br)cc1)N2 (configuration not stated)	1	-197	9	-98	21	·
Cc1nn(C)c(Cl)c1CN1CCN(C2CCCCC2)C(CCO)C1 (configuration not stated)	-4	4	-5	118*	13	0

Screens deposited in PubChem by several laboratories.
